Screens (PubChem)
TAG inh – inhibitors of triacylglycerol accumulation, primary screen, cell-based, uHTS, fluorescence, H9c2 | H9c2 cells, Nile Red lipid (TAG) fluorescence; cells loaded with 200 µM oleic acid | inhibition, % at 12.5 µM | AID 651582, 2012 | actives 0.66% (n = 230,000);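 active means pattern-corrected inhibition of lipid staining of at least 50% with the nuclear-stain viability signal not falling by more than 50%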;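 further: 0% = DMSO wells and 100% = triacsin C control wells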
APJ agonist – agonists of human apelin receptor APJ, primary screen, CHO-K1 cells, PathHunter beta-arrestin, luminescence; P35414; 0% DMSO wells, 100% apelin; activation, % at 20 µM; actives 0.11% (n = 330,000);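 active means activation more than six SD over the plate average, tested at 20 µM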;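 further: 0% = DMSO alone and 100% = apelin-13 at 10 nM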
Target sequence (P35414 whole entry, looked up): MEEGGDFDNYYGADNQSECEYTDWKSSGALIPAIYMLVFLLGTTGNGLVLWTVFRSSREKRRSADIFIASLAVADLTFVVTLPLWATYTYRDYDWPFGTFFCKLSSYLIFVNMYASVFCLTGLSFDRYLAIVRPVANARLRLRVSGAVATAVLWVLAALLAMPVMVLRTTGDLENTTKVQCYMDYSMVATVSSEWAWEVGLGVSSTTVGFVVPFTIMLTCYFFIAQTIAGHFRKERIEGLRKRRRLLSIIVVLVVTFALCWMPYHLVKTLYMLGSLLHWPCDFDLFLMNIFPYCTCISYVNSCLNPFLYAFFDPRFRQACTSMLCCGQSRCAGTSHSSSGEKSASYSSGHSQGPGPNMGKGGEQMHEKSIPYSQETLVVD
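Assay system – PathHunter CHO-K1 APJ (AGTRL-1) beta-arrestin reporter cells · Compound – one dose, 20 µM compound, 1% DMSO · Timing – compound 90 min 25 °C, reagent 1 h · Measured by – luminescence from split beta-galactosidase complementation, Galacton Star/Emerald II substrate · Measure – beta-arrestin recruitment to APJ as agonist activity, luminescent signal · Benchmarks – DMSO vs Apelin-13 10 nM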
APJ antagonist – antagonists of human apelin receptor APJ, primary screen, CHO-K1 cells, beta-arrestin complementation, luminescence; P35414; inhibition, % at 20 µM; actives 0.32% (n = 330,000);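 active means inhibition above about 40% at 20 µM, limit read from the data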;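 further: cells challenged with 10 nM apelin-13 agonist together with compound; plate controls were apelin-13 plus DMSO wells for no effect and DMSO wells lacking apelin-13 for full effect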
EBI2 block – EBI2 receptor antagonists, beta-arrestin recruitment, primary screen, cell-based, luminescence, 7a,25-OHC stimulation, uHTS | 7a,25-OHC stimulated | inhibition, % at 5 µM | actives 0.81% (n = 360,000) | AID 651636, 2012; in the data active means inhibition above about 38%;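 further: enzyme fragment complementation signal reports receptor beta-arrestin coupling in cells; 0% = agonist plus DMSO wells and 100% = wells without agonist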
CXCR6 block – CXCR6 receptor inhibitors, primary screen, cell-based, beta-arrestin, luminescence, CHO-K1 PathHunter, 1536-well. actives 0.36% (n = 360,000). inhibition, % at 20 µM. AID 602244, 2012. C-X-C chemokine receptor type 6 (Homo sapiens), O00574; in the data active means inhibition above about 34%, passing the limit was not always enough;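 further: antagonist mode with CXCL16 agonist at 10 nM final; 0% = 10 nM CXCL16 with DMSO and 100% = unstimulated wells without agonist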
CCR6 antagonist – CCR6 receptor antagonists, primary screen, cell-based, CHO-K1, luminescence, beta-arrestin, uHTS | CHO-K1 CCR6 PathHunter beta-arrestin, CCL20-stimulated | AID 493098, 2011 | inhibition, % at 20 µM | actives 0.49% (n = 340,000) | C-C chemokine receptor type 6 (Homo sapiens), P51684;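 active means compounds whose inhibition of the agonist-driven luminescence signal at 20 µM reaches about 50%, limit read from the data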;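 further: cells stimulated with CCL20 at 14 nM final; plate controls were DMSO with CCL20 for no effect and DMSO without agonist for full effect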
TAG conf – triacylglycerol accumulation inhibitors, retest, confirmation, cell-based, single concentration, Nile Red fluorescence, H9c2. shares compounds with TAG inh. H9c2 lipid accumulation; cells loaded with 200 µM oleic acid. actives 71% (n = 990). inhibition, % at 12.5 µM;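 active means mean inhibition across replicates of 40% or more; inactive means mean inhibition below 40%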;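 further: plate controls were DMSO only wells for no effect and Triacsin C treated wells for full effect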
An asterisk follows results filed as active; x = no result shown. Most compounds without a hit are left out; they make up all but 1.9% or so of the library.

SMILES	TAG inh	APJ agonist	APJ antagonist	EBI2 block	CXCR6 block	CCR6 antagonist	TAG conf
CSc1nc(Oc2ccc(F)cc2)c2ccccc2n1	x	-4	-14	1	-9	4	x
Cc1cc(NC(=O)CSc2nc(-c3ccco3)cc(C(F)(F)F)n2)no1	66*	-2	3	-4	5	2	58*
c1cc2c(cc1Oc1nc(N3CCOCC3)nc(N3CCOCC3)n1)OCO2	59*	-3	21	1	-3	-14	29
CN(C)CCCn1c(SCC(=O)Nc2nc(-c3cccc(Br)c3)cs2)nc2ccccc2c1=O	79*	-2	18	10	-4	23	67*
CN1CCN(C(=O)c2ccc(-c3ccc(F)c(F)c3)c3ccoc23)CC1	5	x	x	-5	-10	x	x
Oc1[nH]c2ccccc2c1N=Nc1ccccc1	-11	-5	18	3	12	18	x
Cc1ccc(C(=O)OCC(=O)Nc2cccc(S(=O)(=O)NC3=NCCCCC3)c2)c(C)c1	78*	1	12	-4	-1	-6	12
COc1ccccc1NC(=O)c1ccccc1S(=O)(=O)c1ccc([N+](=O)[O-])cc1	54*	25	-132	-22	-15	-9	-11
CC(=O)Nc1cccc(C(=O)N2CCN(S(=O)(=O)c3ccc(C4CCCCC4)cc3)CC2)c1	7	x	x	6	0	12	x
NC1=NC(=O)/C(=C/c2ccc(Br)cc2)S1	x	1	-4	-15	14	-5	x
CCc1noc(C)c1C(=O)N(Cc1ccccc1)c1c(N)n(CCOC)c(=O)[nH]c1=O	-10	-4	7	-3	4	2	x
O=C(CC(O)c1ccccc1)Nc1ccccn1 (centres undefined)	-5	x	x	-6	3	-3	x
COc1cc(NC(=O)Nc2nc(C(N)CCc3ccccc3)cs2)cc(OC)c1OC (centres undefined)	83*	x	x	0	-6	x	89*
O=C(N/N=C/c1ccc2c(c1)OCO2)c1cc(-c2ccncc2)nc2ccccc12	54*	-3	5	-12	-2	13	67*
COc1ccc(CCNC(=O)Cc2cc(OCc3ccccc3)c(OC)cc2[N+](=O)[O-])cc1OC	63*	-4	9	6	22	16	33
CC(C)C[C@@H](CN1CCC[C@H]1CN1C(=O)C(=O)NC[C@@H]1Cc1ccccc1)N1C[C@H](Cc2ccc(O)cc2)N(CC2CCCCC2)C(=O)C1=O	x	x	x	-11	-6	x	x
c1ccc(Nc2nc(N3CCNCC3)nc(N3CCOCC3)n2)cc1	88*	9	3	-13	-6	3	35
O=C(NC(=S)NCCc1ccccc1)C1CCCCC1	-7	-2	11	3	10	9	x
COc1ccc2nc3cc([N+](=O)[O-])ccc3c(NNc3ccc([N+](=O)[O-])cc3)c2c1	50*	x	x	-25	28	42	44*
COc1cc(S(=O)(=O)NC2CCCC2)ccc1-n1cnnn1	x	1	-1	-7	-10	19	x
C=CCNc1nc(Nc2ccc(OC)c(OC)c2)c2sc(-c3ccccc3)cc2n1	70*	x	x	18	3	x	82*
CCN1CCN(Cc2ccc(NC(=O)c3ccc(C)c(NC(=O)C(=O)c4c[nH]c5ccccc45)c3)cc2C(F)(F)F)CC1	77*	2	-63	5	-2	23	79*
CCN(CC)S(=O)(=O)c1cccc(NC(=O)COC(=O)c2[nH]c(C)c(C(C)=O)c2C)c1	5	x	x	-13	-4	x	x
CCOc1ccc(C(=O)NC(=S)Nc2cccc(S(=O)(=O)NC3=NCCC3)c2)cc1	51*	-6	8	-16	12	31	57*
O=C(NC(=S)N(Cc1ccccc1)Cc1ccccc1)C1CCCCC1	54*	-6	14	14	15	25	0
SMILES	TAG inh	APJ agonist	APJ antagonist	EBI2 block	CXCR6 block	CCR6 antagonist	TAG conf
CCCCNC(=O)C1(C)CCC(=O)N1CCCn1ccnc1 (centres undefined)	x	x	x	-2	6	x	x
O=C1N=C(N2CCOCC2)S/C1=C/c1ccc(-c2ccc(F)cc2)o1	66*	-3	9	15	8	6	42*
O=C(Nc1ccccc1N1CCCCC1)c1ncoc1-c1ccc(F)cc1	55*	0	-8	-61	6	9	43*
CCOC(=O)c1ccc(NC(=O)c2nc[nH]c2C(=O)NCCCCNC(=O)c2[nH]cnc2C(=O)Nc2ccc(C(=O)OCC)cc2)cc1	122*	-3	-7	-24	-13	-10	86*
C[C@@H]1CN([C@@H](C)CO)C(=O)c2cc(N(C)C)ccc2O[C@@H]1CN(C)Cc1ccncc1	61*	-2	-6	-12	-6	-9	11
Cc1ccc(C(=O)OC(C)C(=O)N(C)C2CCCCC2)cc1S(=O)(=O)N1CCCCC1 (centres undefined)	-19	-3	6	5	1	15	x
CC(C)Sc1nnc(NC(=O)c2ccco2)s1	55*	-1	-9	-5	3	-11	18
CCOc1ccccc1NC(=O)C(CC(C)C)NC(=O)C1CCCCC1 (centres undefined)	51*	0	0	-10	-8	8	35
COc1cc(CNC(=O)Nc2nc(C(N)Cc3ccc(C(F)(F)F)cc3)cs2)cc(OC)c1OC (centres undefined)	76*	x	x	-4	-19	x	88*
Cc1c(C#N)c(O)n(CCO)c(=O)c1N=Nc1ccc2c(c1)COC2=O	85*	-7	30	8	25	47	94*
CC(C)CCN(C(=O)C1CCCC1)c1c(N)n(Cc2ccccc2)c(=O)[nH]c1=O	-16	-1	-1	-8	5	10	x
CCOC(=O)c1c(CN2CCNCC2)nc2ccc(Cl)cc2c1-c1ccccc1	70*	x	x	1	-6	22	78*
COc1ccc(-c2cnc(C(O)c3ccc(CN4CCCCC4)cc3)[nH]2)cc1 (centres undefined)	4	x	x	-7	1	x	x
CC1(C)O[C@@H]2C[C@H]3[C@@H]4CCC5=CC(=O)C=C[C@]5(C)[C@@]4(F)[C@@H](O)C[C@]3(C)[C@]2(C(=O)CO)O1	36	4	21	2	0	5	x
CC(=O)Nc1cc2cc(NS(=O)(=O)c3ccc(Cl)cc3)ccc2oc1=O	58*	2	-9	12	-4	0	10
COc1ccc(OCCN2CCC(C(=O)NC(c3ccsc3)c3ccccc3C)CC2)cc1 (centres undefined)	-12	x	x	17	-4	x	x
